Experimental data taken from ChEMBL document CHEMBL1145431, “Improved anti-osteoporosis potency and reduced endometrial membrane hyperplasia during hormone replacement therapy with estrogen-RGD peptide conjugates” (2007).
Where a SMILES comes first, the peptide text is derived from it. The star is where a group is joined. X1 = C[C@]12CC[C@@H]3c4ccc(OCC(=O)*)cc4CC[C@H]3[C@@H]1CCC2O

How the values were obtained:
Mus musculus [1] = assay: Effect on uterus weight in mouse at 0.055 mmol/kg, ip; type: functional
Method in brief: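 Dose study in abdominally ovariectomized female Kuiming mice (30.7 ± 3.1 g). Daily i.p. dosing in aqueous 0.5% CMC from day 5 after surgery for 4 weeks, at 110.3, 55.15 or 11.03 × 10-3 mmol/kg. Liver, lung, spleen and uterus were removed after pentobarbital euthanasia and weighed. n = 12, ANOVA, p < 0.05.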

Mus musculus [2] = assay: Effect on femur length in recipient mouse at 0.011 mmol/kg, ip; type: functional
Method in brief: (§1)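 Dose-response in OVX Kuiming mice, i.p. daily for 4 weeks in 0.5% CMC at 11.03, 55.15 or 110.3 × 10-3 mmol/kg. Left femur: length, then defatting, drying at 120 °C for 6 h (dry weight), ashing at 800 °C for 8 h. Ash/dry ratio gives mineral content. Ash Ca and P measured colorimetrically. Liver, lung and spleen weighed directly. n = 12, ANOVA.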

Mus musculus [3] = assay: Effect on serum calcium level in ovariectomized mouse at 0.1103 mmol/kg, ip once daily for 4 weeks; type: functional
Method in brief: (§2)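 OVX Kuiming mice dosed i.p. daily for 4 weeks in 0.5% CMC. Blood taken retro-orbitally on the day after the last dose, stood 30 min, spun at 3000 g for 20 min, serum stored at -20 °C. Calcium by o-methylphenolphthalein complexone, phosphorus by molybdenum blue, ALP by activity with disodium phenylphosphate substrate.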

Mus musculus [4] = assay: Effect on femur length in ovariectomized mouse at 0.1103 mmol/kg, ip once daily for 4 weeks; type: functional
Method in brief: (§3)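 Female Kuiming mice (7 weeks, 30.7 ± 3.1 g) ovariectomized, sham group abdominorotomy. From day 5, i.p. once daily for 4 weeks at 110.3 × 10-3 mmol/kg in 0.5% CMC. Left femur cleaned, length measured, defatted in chloroform-methanol (2:1, 2 × 3 h), dried 120 °C 6 h for dry weight, ashed 800 °C 8 h. Mineral content = ash/dry weight. Ash dissolved in 6 N HCl and diluted. Ca by o-methylphenolphthalein complexone, P by molybdenum blue. Lungs and livers weighed directly.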

Mus musculus [5] = assay: Effect on dry weight of femurs in recipient mouse at 0.055 mmol/kg, ip; type: functional, Femur; method in brief: as §1
Mus musculus [6] = assay: Effect on uterus weight in ovariectomized mouse at 0.1103 mmol/kg, ip once daily for 4 weeks; type: functional
Method in brief: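 Female Kuiming mice (7 weeks old, 30.7 ± 3.1 g), abdominal OVX under pentobarbital (40.0 mg/kg i.p.). From day 5 after surgery, i.p. injection once daily for 4 weeks, compound in aqueous 0.5% CMC prepared just before use. The day after the last dose, mice were anesthetized and killed, and lungs, livers, spleens and uteri were removed and weighed directly. n = 12, ANOVA, p < 0.05.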

Mus musculus [7] = assay: Effect on spleen weight in mouse at 0.1103 mmol/kg, po; type: functional
Method in brief: (§4)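 Female Kuiming mice (7 weeks old, 30.7 ± 3.1 g) under abdominal OVX, sham group abdominorotomy only. From day 5 after surgery, dosed orally once daily for 4 weeks at 110.3 × 10-3 mmol/kg in 0.5% CMC (0.2 mL), vehicle group CMC alone. Blood drawn retro-orbitally, then left femur and organs removed under pentobarbital (40.0 mg/kg, i.p.).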

Mus musculus [8] = assay: Effect on mineral level in mouse femur at 0.011 mmol/kg, ip; type: functional; conditions: in the assay text read “0.11 mmol/kg” for “0.011 mmol/kg”; method in brief: as §1
Mus musculus [9] = assay: Effect on spleen weight in mouse at 0.055 mmol/kg, ip; type: functional; method in brief: as §1
Mus musculus [10] = assay: Effect on dry weight of femurs in ovariectomized mouse at 0.1103 mmol/kg, ip once daily for 4 weeks; type: functional, Femur; method in brief: as §3
Mus musculus [11] = assay: Effect on serum phosphorous level in mouse at 0.011 mmol/kg, ip; type: functional; conditions: in the assay text read “0.11 mmol/kg” for “0.011 mmol/kg”
Method in brief: (§5)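 Dose-response in OVX Kuiming mice, i.p. daily for 4 weeks in 0.5% CMC at 11.03, 55.15 or 110.3 × 10-3 mmol/kg. Serum from retro-orbital blood (3000 g, 20 min). Calcium by o-methylphenolphthalein complexone, phosphorus by molybdenum blue, ALP by activity on disodium phenylphosphate. n = 12, ANOVA.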

Mus musculus [12] = assay: Effect on liver weight in ovariectomized mouse at 0.110 mmol/kg, ip once daily for 4 weeks; type: functional; method in brief: as §3
Mus musculus [13] = assay: Effect on serum ALP lavel in ovariectomized mouse at 0.1103 mmol/kg, ip once daily for 4 weeks; type: functional; method in brief: as §2
Mus musculus [14] = assay: Effect on mineral level in mouse femur at 0.055 mmol/kg, ip; type: functional; method in brief: as §1
Mus musculus [15] = assay: Effect on dry weight of femurs in mouse at 0.1103 mmol/kg, po; type: functional, Femur; method in brief: as §4
Mus musculus [16] = assay: Effect on phosphorous level in mouse femur at 0.055 mmol/kg, ip; type: functional; method in brief: as §1
Mus musculus [17] = assay: Effect on phosphorus level in ovariectomized mouse at 0.1103 mmol/kg, ip once daily for 4 weeks; type: functional; method in brief: as §3
Mus musculus [18] = assay: Effect on lung weight in mouse at 0.1103 mmol/kg, po; type: functional; method in brief: as §4
Mus musculus [19] = assay: Effect on serum calcium level in mouse at 0.1103 mmol/kg, ip; type: functional; method in brief: as §2
Mus musculus [20] = assay: Effect on lung weight in ovariectomized mouse at 0.1103 mmol/kg, ip once daily for 4 weeks; type: functional; method in brief: as §3
Mus musculus [21] = assay: Effect on liver weight in mouse at 0.1103 mmol/kg, po; type: functional; method in brief: as §4
Mus musculus [22] = assay: Effect on femur ash weight in ovariectomized mouse at 0.1103 mmol/kg, ip once daily for 4 weeks; type: functional; method in brief: as §3
Mus musculus [23] = assay: Effect on femur ash weight in mouse at 0.1103 mmol/kg, po; type: functional; method in brief: as §4
Mus musculus [24] = assay: Effect on dry weight of femur in recipient mouse at 0.011 mmol/kg, ip; type: functional; method in brief: as §1
Mus musculus [25] = assay: Effect on spleen weight in mouse at 0.011 mmol/kg, ip; type: functional; method in brief: as §1
Mus musculus [26] = assay: Effect on serum ALP level in mouse at 0.1103 mmol/kg, ip; type: functional; method in brief: as §2
Mus musculus [27] = assay: Effect on lenght of femur in mouse at 0.110 mmol/kg, po; type: functional; method in brief: as §4
Mus musculus [28] = assay: Effect on calcium level in mouse at 0.1103 mmol/kg, po; type: functional; method in brief: as §4
Mus musculus [29] = assay: Effect on femur ash weight in recipient mouse at 0.055 mmol/kg, ip; type: functional; method in brief: as §1
Mus musculus [30] = assay: Effect on mineral content in ovariectomized mouse at 0.1103 mmol/kg, ip once daily for 4 weeks; type: functional; method in brief: as §3
Mus musculus [31] = assay: Effect on lung weight in mouse at 0.011 mmol/kg, ip; type: functional; method in brief: as §1
Mus musculus [32] = assay: Effect on serum calcium level in mouse at 0.055 mmol/kg, ip; type: functional; method in brief: as §5
Mus musculus [33] = assay: Effect on serum phosphorous level in mouse at 0.055 mmol/kg, ip; type: functional; method in brief: as §5
Mus musculus [34] = assay: Effect on calcium level in mouse femur at 0.055 mmol/kg, ip; type: functional; method in brief: as §1
Mus musculus [35] = assay: Effect on serum ALP level in mouse at 0.055 mmol/kg, ip; type: functional; method in brief: as §5
Mus musculus [36] = assay: Effect on femur length in recipient mouse at 0.055 mmol/kg, ip; type: functional; method in brief: as §1
Mus musculus [37] = assay: Effect on serum phosphorous Concentration in mouse at 0.110 mmol/kg, po; type: functional
Method in brief: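 Oral OVX Kuiming mouse model, dosed daily for 4 weeks at 110.3 × 10-3 mmol/kg in 0.5% CMC. Retro-orbital blood stood 30 min at room temperature and was spun at 3000 g for 20 min. Serum kept at -20 °C. Calcium read by o-methylphenolphthalein complexone, phosphorus by molybdenum blue, ALP by activity on disodium phenylphosphate substrate.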

Row | Structure (SMILES) | Activity (Mus musculus [1]) | Activity (Mus musculus [2]) | Activity (Mus musculus [3]) | Activity (Mus musculus [4]) | Activity (Mus musculus [5]) | Activity (Mus musculus [6]) | Activity (Mus musculus [7]) | Ratio (Mus musculus [8]) | Activity (Mus musculus [9]) | Activity (Mus musculus [10]) | Activity (Mus musculus [11]) | Activity (Mus musculus [12]) | Activity (Mus musculus [13]) | Ratio (Mus musculus [14]) | Activity (Mus musculus [15]) | Activity (Mus musculus [16]) | Activity (Mus musculus [17]) | Activity (Mus musculus [18]) | Activity (Mus musculus [19]) | Activity (Mus musculus [20]) | other results
1 | C[C@]12CC[C@@H]3c4ccc(OCC(=O)N[C@@H](CCCNC(=N)N)C(=O)NCC(=O)N[C@@H](CC(=O)O)C(=O)N[C@@H](CO)C(=O)O)cc4CC[C@H]3[C@@H]1CCC2O (some centres undefined) (X1-RGDS-OH) | 48.6 mg | 1.642 cm | 2.004 mmol/L | 1.642 cm | 56.3 mg | 42.5 mg | 138 mg | 0.582 | 136 mg | 63.4 mg | 1.599 mmol/L | 1.377 g | 31.429 U/L | 0.479 | 68.6 mg | 24.274% | 24.949% | 166 mg | 2.014 mmol/L | 173 mg | Activity (Mus musculus [21]): 1.329 g; Activity (Mus musculus [22]): 37 mg; Activity (Mus musculus [23]): 30.4 mg; Activity (Mus musculus [24]): 48.8 mg; Activity (Mus musculus [25]): 125 mg; Activity (Mus musculus [26]): 31.4 U/L; Activity (Mus musculus [27]): 1.635 cm; Activity (Mus musculus [28]): 51.988%; Activity (Mus musculus [29]): 31.6 mg; Ratio (Mus musculus [30]): 0.582; Activity (Mus musculus [31]): 181 mg; Activity (Mus musculus [32]): 2.047 mmol/L; Activity (Mus musculus [33]): 1.607 mmol/L; Activity (Mus musculus [34]): 52.1%; Activity (Mus musculus [35]): 33.616 U/L; Activity (Mus musculus [36]): 1.622 cm; Activity (Mus musculus [37]): 1.6 mmol/L
2 | C[C@]12CC[C@@H]3c4ccc(OCC(=O)N[C@@H](CCCNC(=N)N)C(=O)NCC(=O)N[C@@H](CC(=O)O)C(=O)N[C@@H](Cc5ccccc5)C(=O)O)cc4CC[C@H]3[C@@H]1CCC2O (some centres undefined) (X1-RGDF-OH) | 55.3 mg | 1.623 cm | 2.005 mmol/L | 1.635 cm | 53.9 mg | 55.4 mg | 135 mg | 0.585 | 123 mg | 64.2 mg | 1.605 mmol/L | 1.395 g | 31.529 U/L | 0.504 | 63.1 mg | 24.845% | 25.46% | 165 mg | 2.015 mmol/L | 169 mg | Activity (Mus musculus [21]): 1.339 g; Activity (Mus musculus [22]): 35.8 mg; Activity (Mus musculus [23]): 28.7 mg; Activity (Mus musculus [24]): 46.9 mg; Activity (Mus musculus [25]): 145 mg; Activity (Mus musculus [26]): 31.5 U/L; Activity (Mus musculus [27]): 1.626 cm; Activity (Mus musculus [28]): 53.001%; Activity (Mus musculus [29]): 31.6 mg; Ratio (Mus musculus [30]): 0.585; Activity (Mus musculus [31]): 174 mg; Activity (Mus musculus [32]): 2.04 mmol/L; Activity (Mus musculus [33]): 1.602 mmol/L; Activity (Mus musculus [34]): 54.493%; Activity (Mus musculus [35]): 33.746 U/L; Activity (Mus musculus [36]): 1.624 cm; Activity (Mus musculus [37]): 1.6 mmol/L
